In ChEMBL document CHEMBL5712883, “RNA polymerase II stalling promotes nucleosome occlusion and pTEFb recruitment to drive immortalization by Epstein-Barr virus” (PLoS Pathog, 2011):
Active and inactive are the calls of the source. No cut-off for these calls is given here.

How the values were obtained:
Format in all cases: cell-based
[1] = target: T1, CDK9/cyclin T1 (Homo sapiens) (UniProt O60563+P50750); experiment: Inhibition of CDK9/Cyclin T1 in human Mutu-3 cells assessed as effect on cp-pre-initiation complex assembly at +38828 distal EBV genome region at 500 nM incubated for 2 hrs by CHIP assay
[2] = target: T1, CDK9/cyclin T1 (Homo sapiens); experiment: Inhibition of CDK9/Cyclin T1 in human Mutu-3 cells assessed as reduction in BRD4 at +34 distal EBV genome region at 500 nM incubated for 2 hrs by CHIP assay
[3] = target: T1, CDK9/cyclin T1 (Homo sapiens); experiment: Inhibition of CDK9/Cyclin T1 in human B cell transfected with EBV assessed as reduction in RNA pol II C-terminal domain phosphorylation on serine 5 at +50024 distal EBV genome region at 500 nM incubated for 2 hrs in presence of beta-estradiol by CHIP assay
[4] = target: T1, CDK9/cyclin T1 (Homo sapiens); experiment: Inhibition of CDK9/Cyclin T1 in human Mutu-3 cells assessed as reduction in BRD4 at -317 distal EBV genome region at 500 nM incubated for 2 hrs by CHIP assay
[5] = target: T1, CDK9/cyclin T1 (Homo sapiens); experiment: Inhibition of CDK9/Cyclin T1 in human Mutu-3 cells assessed as reduction in H4 histone acetylation at +1564 distal EBV genome region at 500 nM incubated for 2 hrs by CHIP assay
[6] = target: T1, CDK9/cyclin T1 (Homo sapiens); experiment: Inhibition of CDK9/Cyclin T1 in human Mutu-3 cells assessed as reduction in H3 histone acetylation at +574 distal EBV genome region at 500 nM incubated for 2 hrs by CHIP assay
[7] = target: T1, CDK9/cyclin T1 (Homo sapiens); experiment: Inhibition of CDK9/Cyclin T1 in human Mutu-3 cells assessed as effect on cp-pre-initiation complex assembly at +38667 distal EBV genome region at 500 nM incubated for 2 hrs by CHIP assay
[8] = target: T1, CDK9/cyclin T1 (Homo sapiens); experiment: Inhibition of CDK9/Cyclin T1 in human B cell transfected with EBV assessed as reduction in RNA pol II C-terminal domain phosphorylation on serine 5 at +40493 distal EBV genome region at 500 nM incubated for 2 hrs in presence of beta-estradiol by CHIP assay
[9] = target: T1, CDK9/cyclin T1 (Homo sapiens); experiment: Inhibition of CDK9/Cyclin T1 in human Mutu-3 cells assessed as effect on cp-pre-initiation complex assembly at +295 distal EBV genome region at 500 nM incubated for 2 hrs by CHIP assay
[10] = target: T1, CDK9/cyclin T1 (Homo sapiens); experiment: Inhibition of CDK9/Cyclin T1 in human Mutu-3 cells assessed as reduction in H3 histone acetylation at +34 distal EBV genome region at 500 nM incubated for 2 hrs by CHIP assay
[11] = target: T1, CDK9/cyclin T1 (Homo sapiens); experiment: Inhibition of CDK9/Cyclin T1 in human Mutu-3 cells assessed as reduction in H3 histone acetylation at +1564 distal EBV genome region at 500 nM incubated for 2 hrs by CHIP assay
[12] = target: T1, CDK9/cyclin T1 (Homo sapiens); experiment: Inhibition of CDK9/Cyclin T1 in human Mutu-3 cells assessed as effect on cp-pre-initiation complex assembly at -208 distal EBV genome region at 500 nM incubated for 2 hrs by CHIP assay
[13] = target: T1, CDK9/cyclin T1 (Homo sapiens); experiment: Inhibition of CDK9/Cyclin T1 in human Mutu-3 cells assessed as effect on cp-pre-initiation complex assembly at +30896 distal EBV genome region at 500 nM incubated for 2 hrs by CHIP assay
[14] = target: T1, CDK9/cyclin T1 (Homo sapiens); experiment: Inhibition of CDK9/Cyclin T1 in human B cell transfected with EBV assessed as reduction in RNA pol II C-terminal domain phosphorylation on serine 5 at +59014 distal EBV genome region at 500 nM incubated for 2 hrs in presence of beta-estradiol by CHIP assay
[15] = target: T1, CDK9/cyclin T1 (Homo sapiens); experiment: Inhibition of CDK9/Cyclin T1 in human Mutu-3 cells assessed as reduction in H4 histone acetylation at +2238 distal EBV genome region at 500 nM incubated for 2 hrs by CHIP assay
[16] = target: T1, CDK9/cyclin T1 (Homo sapiens); experiment: Inhibition of CDK9/Cyclin T1 in human Mutu-3 cells assessed as reduction in BRD4 at +2238 distal EBV genome region at 500 nM incubated for 2 hrs by CHIP assay
[17] = target: T1, CDK9/cyclin T1 (Homo sapiens); experiment: Inhibition of CDK9/Cyclin T1 in human Mutu-3 cells assessed as reduction in RNA pol II C-terminal domain phosphorylation on serine 5 at +30896 distal EBV genome region at 500 nM incubated for 2 hrs by CHIP assay
[18] = target: T1, CDK9/cyclin T1 (Homo sapiens); experiment: Inhibition of CDK9/Cyclin T1 in human Mutu-3 cells assessed as decrease in Cp-initiated EBNA 2 transcription at 25 to 50 uM incubated for 24 hrs by Q-PCR analysis; conditions: dose 25-50 µM
Procedure, shortened: (§1)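 Mutu III cells seeded at 5×10^5 cells/ml and given DRB or flavopiridol at the stated concentrations, with DMSO as control, for 24 hrs. cDNA was made from 10^5 cells with a cells-to-Ct SYBR kit. Q-PCR used cDNA-specific EBNA 2, EBNA 1 (YUK) or LMP1 primers, with actin as endogenous control, and was analysed by relative quantification (ddCt) against 24 hr control samples.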

[19] = target: T1, CDK9/cyclin T1 (Homo sapiens); experiment: Inhibition of CDK9/Cyclin T1 in human B cell transfected with EBV assessed as reduction in RNA pol II C-terminal domain phosphorylation on serine 5 at +48 distal EBV genome region at 500 nM incubated for 2 hrs in presence of beta-estradiol by CHIP assay
[20] = target: T1, CDK9/cyclin T1 (Homo sapiens); experiment: Inhibition of CDK9/Cyclin T1 in human Mutu-3 cells assessed as reduction in RNA pol II C-terminal domain phosphorylation on serine 5 at +38667 distal EBV genome region at 500 nM incubated for 2 hrs by CHIP assay
[21] = target: T1, CDK9/cyclin T1 (Homo sapiens); experiment: Inhibition of CDK9/Cyclin T1 in human B cell transfected with EBV assessed as reduction in RNA pol II C-terminal domain phosphorylation on serine 5 at +30896 distal EBV genome region at 500 nM incubated for 2 hrs in presence of beta-estradiol by CHIP assay
[22] = target: T1, CDK9/cyclin T1 (Homo sapiens); experiment: Inhibition of CDK9/Cyclin T1 in human HeLa cells stably transfected Flag-tagged CDK9 assessed as increase in fold change pTEFb/Brd4 complex at 1 mM by western analysis
[23] = target: T1, CDK9/cyclin T1 (Homo sapiens); experiment: Inhibition of CDK9/Cyclin T1 in human Mutu-3 cells assessed as reduction in H4 histone acetylation at +34 distal EBV genome region at 500 nM incubated for 2 hrs by CHIP assay
[24] = target: T1, CDK9/cyclin T1 (Homo sapiens); experiment: Inhibition of CDK9/Cyclin T1 in human Mutu-3 cells assessed as reduction in BRD4 at +574 distal EBV genome region at 500 nM incubated for 2 hrs by CHIP assay
[25] = target: T1, CDK9/cyclin T1 (Homo sapiens); experiment: Inhibition of CDK9/Cyclin T1 in human Mutu-3 cells assessed as effect on cp-pre-initiation complex assembly at +48 distal EBV genome region at 500 nM incubated for 2 hrs by CHIP assay
[26] = target: T1, CDK9/cyclin T1 (Homo sapiens); experiment: Inhibition of CDK9/Cyclin T1 in human B cell transfected with EBV assessed as reduction in RNA pol II C-terminal domain phosphorylation on serine 5 at +75615 distal EBV genome region at 500 nM incubated for 2 hrs in presence of beta-estradiol by CHIP assay
[27] = target: T1, CDK9/cyclin T1 (Homo sapiens); experiment: Inhibition of CDK9/Cyclin T1 in human Mutu-3 cells assessed as reduction in BRD4 at +1564 distal EBV genome region at 500 nM incubated for 2 hrs by CHIP assay
[28] = target: T1, CDK9/cyclin T1 (Homo sapiens); experiment: Inhibition of CDK9/Cyclin T1 in human Mutu-3 cells assessed as decrease in Cp-initiated LMP1 transcription at 25 to 50 uM incubated for 24 hrs by Q-PCR analysis; conditions: dose 25-50 µM; procedure, shortened: as §1
[29] = target: T1, CDK9/cyclin T1 (Homo sapiens); experiment: Inhibition of CDK9/Cyclin T1 in human B cell transfected with EBV assessed as reduction in RNA pol II C-terminal domain phosphorylation on serine 5 at -208 distal EBV genome region at 500 nM incubated for 2 hrs in presence of beta-estradiol by CHIP assay
[30] = target: T1, CDK9/cyclin T1 (Homo sapiens); experiment: Inhibition of CDK9/Cyclin T1 in human Mutu-3 cells assessed as reduction in RNA pol II C-terminal domain phosphorylation on serine 5 at W repeat EBV genome region at 500 nM incubated for 2 hrs by CHIP assay
[31] = target: T1, CDK9/cyclin T1 (Homo sapiens); experiment: Inhibition of CDK9/Cyclin T1 in human Mutu-3 cells assessed as reduction in H3 histone acetylation at -317 distal EBV genome region at 500 nM incubated for 2 hrs by CHIP assay
[32] = target: T1, CDK9/cyclin T1 (Homo sapiens); experiment: Inhibition of CDK9/Cyclin T1 in human Mutu-3 cells assessed as reduction in RNA pol II C-terminal domain phosphorylation on serine 5 at +48 distal EBV genome region at 500 nM incubated for 2 hrs by CHIP assay
[33] = target: T1, CDK9/cyclin T1 (Homo sapiens); experiment: Inhibition of CDK9/Cyclin T1 in human Mutu-3 cells assessed as reduction in H4 histone acetylation at -317 distal EBV genome region at 500 nM incubated for 2 hrs by CHIP assay
[34] = target: T1, CDK9/cyclin T1 (Homo sapiens); experiment: Inhibition of CDK9/Cyclin T1 in human Mutu-3 cells assessed as reduction in H3 histone acetylation at +2238 distal EBV genome region at 500 nM incubated for 2 hrs by CHIP assay
[35] = target: T1, CDK9/cyclin T1 (Homo sapiens); experiment: Inhibition of CDK9/Cyclin T1 in human Mutu-3 cells assessed as reduction in RNA pol II C-terminal domain phosphorylation on serine 5 at -208 distal EBV genome region at 500 nM incubated for 2 hrs by CHIP assay
[36] = target: T1, CDK9/cyclin T1 (Homo sapiens); experiment: Inhibition of CDK9/Cyclin T1 in human Mutu-3 cells assessed as increase in fold change pTEFb/Brd4 complex
[37] = target: T1, CDK9/cyclin T1 (Homo sapiens); experiment: Inhibition of CDK9/Cyclin T1 in human Mutu-3 cells assessed as reduction in H4 histone acetylation at +574 distal EBV genome region at 500 nM incubated for 2 hrs by CHIP assay
[38] = target: T1, CDK9/cyclin T1 (Homo sapiens); experiment: Inhibition of CDK9/Cyclin T1 in human B cell transfected with EBV assessed as reduction in RNA pol II C-terminal domain phosphorylation on serine 5 at +295 distal EBV genome region at 500 nM incubated for 2 hrs in presence of beta-estradiol by CHIP assay
[39] = target: T1, CDK9/cyclin T1 (Homo sapiens); experiment: Inhibition of CDK9/Cyclin T1 in human Mutu-3 cells assessed as reduction in RNA pol II C-terminal domain phosphorylation on serine 5 at +38828 distal EBV genome region at 500 nM incubated for 2 hrs by CHIP assay
[40] = target: T1, CDK9/cyclin T1 (Homo sapiens); experiment: Inhibition of CDK9/Cyclin T1 in human Mutu-3 cells assessed as decrease in Cp-initiated EBNA 1 transcription at 25 to 50 uM incubated for 24 hrs by Q-PCR analysis; conditions: dose 25-50 µM; procedure, shortened: as §1
[41] = target: T1, CDK9/cyclin T1 (Homo sapiens); experiment: Inhibition of CDK9/Cyclin T1 in human Mutu-3 cells assessed as reduction in RNA pol II C-terminal domain phosphorylation on serine 5 at +295 distal EBV genome region at 500 nM incubated for 2 hrs by CHIP assay

OC[C@H]1O[C@@H](n2cnc3cc(Cl)c(Cl)cc32)[C@H](O)[C@@H]1O
inhibition [1]: inactive
inhibition [2]: Active
inhibition [3]: Active
inhibition [4]: Active
inhibition [5]: Active
inhibition [6]: Active
inhibition [7]: inactive
inhibition [8]: Active
inhibition [9]: inactive
inhibition [10]: Active
inhibition [11]: Active
inhibition [12]: inactive
inhibition [13]: inactive
inhibition [14]: Active
inhibition [15]: Active
inhibition [16]: Active
inhibition [17]: Active
inhibition [18]: Active
inhibition [19]: Active
inhibition [20]: Active
inhibition [21]: Active
fold change (FC) [22]: 2
inhibition [23]: Active
inhibition [24]: Active
inhibition [25]: inactive
inhibition [26]: Active
inhibition [27]: Active
inhibition [28]: inactive
inhibition [29]: Active
inhibition [30]: Active
inhibition [31]: Active
inhibition [32]: Active
inhibition [33]: Active
inhibition [34]: Active
inhibition [35]: Active
fold change (FC) [36]: 2
inhibition [37]: Active
inhibition [38]: Active
inhibition [39]: Active
inhibition [40]: Active
inhibition [41]: Active
